Source: ChEMBL document CHEMBL1139962, “Synthesis and anthelmintic activity of cyclohexadepsipeptides with cyclohexylmethyl side chains” (Bioorg Med Chem Lett, 2007)

Tests used:
[1] = Partition coefficient, log P at pH 2.3; type: physicochemical; settings: octanol/water
Haemonchus contortus [2] = assay: Anthelmintic activity against Haemonchus contortus Rudolphi L3 larvae infected sheep assessed as reduction of faecal egg counts at 5 mg/kg, po; type: functional, Feces; design: scale not given: the % may be the effect or the level left
Outline: (§1)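 Sheep experimentally infected with Haemonchus contortus Rudolphi L3 larvae; dosed after the parasite's prepatency period ended. Compound given orally in gelatine capsules. Faecal egg counts by McMaster method (Wetzel modification) on freshly obtained faeces, counted at regular intervals before and after treatment; activity expressed as reduction in egg counts.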

Haemonchus contortus [3] = assay: Anthelmintic activity against Haemonchus contortus Rudolphi L3 larvae infected sheep assessed as reduction of faecal egg counts at 0.50 mg/kg, po; type: functional, Feces; design: scale not given: the % may be the effect or the level left; settings: dose 0.5 mg/kg; outline: as §1
Haemonchus contortus [4] = assay: Anthelmintic activity against Haemonchus contortus Rudolphi L3 larvae infected sheep assessed as reduction of faecal egg counts at 0.25 mg/kg, po; type: functional, Feces; design: scale not given: the % may be the effect or the level left; outline: as §1

logP [1]	Structure (SMILES)	Activity (Haemonchus contortus [2])	Activity (Haemonchus contortus [3]) [%]	Activity (Haemonchus contortus [4])
5.46	CC[C@@H](C)[C@H]1C(=O)O[C@H](C(C)C)C(=O)N(C)[C@@H](Cc2ccccc2)C(=O)O[C@H](C(C)C)C(=O)N(C)[C@@H]([C@H](C)CC)C(=O)O[C@H](C(C)C)C(=O)N1C	>=95%		
4.28	CC[C@@H](C)[C@H]1C(=O)O[C@H](C)C(=O)N(C)[C@@H](Cc2ccccc2)C(=O)O[C@H](C)C(=O)N(C)[C@@H]([C@H](C)CC)C(=O)O[C@H](C)C(=O)N1C			50%

The next lines start with the compound.

Structure (SMILES)	logP [1]	Activity (Haemonchus contortus [2])	Activity (Haemonchus contortus [3]) [%]	Activity (Haemonchus contortus [4])
CC(C)C[C@H]1C(=O)O[C@H](Cc2ccccc2)C(=O)N(C)[C@@H](CC(C)C)C(=O)O[C@H](C)C(=O)N(C)[C@@H](CC(C)C)C(=O)O[C@H](C)C(=O)N1C	4.63	<=50%		
CC[C@@H](C)[C@H]1C(=O)O[C@H](C(C)C)C(=O)N(C)[C@@H](CC2CCCCC2)C(=O)O[C@H](C(C)C)C(=O)N(C)[C@@H]([C@H](C)CC)C(=O)O[C@H](C(C)C)C(=O)N1C	6.3		75	
CC[C@@H](C)[C@H]1C(=O)O[C@H](C)C(=O)N(C)[C@@H](CC2CCCCC2)C(=O)O[C@H](C)C(=O)N(C)[C@@H]([C@H](C)CC)C(=O)O[C@H](C)C(=O)N1C	4.91			>=95%
CC(C)C[C@H]1C(=O)O[C@H](CC2CCCCC2)C(=O)N(C)[C@@H](CC(C)C)C(=O)O[C@H](C)C(=O)N(C)[C@@H](CC(C)C)C(=O)O[C@H](C)C(=O)N1C	5.57			75%
